# Measurements from ChEMBL document CHEMBL1817648, “Synthesis and in vitro antibacterial activity of a series of novel gatifloxacin derivatives” (Eur J Med Chem, 2011).
# Columns and labels:
# [1] = Cytotoxicity against african green monkey Vero cells after 72 hrs by MTT assay; format: cell-based; settings: chlorocebus sabaeus
# Outline: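 Vero cells were kept in Minimum Essential Medium with Earle's salts plus 10% fetal bovine serum at 37 °C under 5% CO₂. Cells were seeded at 1 × 10⁴ per well and allowed to recover 24 h. Medium was then replaced with assay medium containing compound or no drug, and cells were exposed for 72 h. CC₅₀ is the 50% cellular cytotoxic concentration.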
# Staphylococcus aureus [2] = test: Antibacterial activity against Staphylococcus aureus ATCC 25923 after 18 to 24 hrs by NCCLS M100-S11 two fold serial dilution method; format: functional; settings: ATCC25923
# Staphylococcus aureus [3] = test: Antibacterial activity against methicillin-resistant Staphylococcus aureus 08-1 after 18 to 24 hrs by NCCLS M100-S11 two fold serial dilution method; format: functional
# Outline: (§1)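 Two-fold serial dilution in agar medium. MIC read as the lowest concentration giving complete inhibition of bacterial growth after incubation at 35 °C for 18–24 h.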
# Staphylococcus aureus [4] = test: Antibacterial activity against methicillin-sensitive Staphylococcus aureus 08-1 after 18 to 24 hrs by NCCLS M100-S11 two fold serial dilution method; format: functional
# [5] = tested on: Staphylococcus epidermidis; test: Antibacterial activity against methicillin-resistant Staphylococcus epidermidis 09-4 after 18 to 24 hrs by NCCLS M100-S11 two fold serial dilution method; format: functional; outline: as §1
# [6] = tested on: Staphylococcus epidermidis; test: Antibacterial activity against methicillin-sensitive Staphylococcus epidermidis 09-3 after 18 to 24 hrs by NCCLS M100-S11 two fold serial dilution method; format: functional; outline: as §1
# [7] = tested on: Staphylococcus epidermidis; test: Antibacterial activity against methicillin-sensitive Staphylococcus epidermidis 09-6 after 18 to 24 hrs by NCCLS M100-S11 two fold serial dilution method; format: functional; outline: as §1
# Streptococcus pneumoniae [8] = test: Antibacterial activity against Streptococcus pneumoniae 08-2 after 18 to 24 hrs by NCCLS M100-S11 two fold serial dilution method; format: functional
# Streptococcus pneumoniae [9] = test: Antibacterial activity against Streptococcus pneumoniae 08-4 after 18 to 24 hrs by NCCLS M100-S11 two fold serial dilution method; format: functional
# Enterococcus faecium [10] = test: Antibacterial activity against Enterococcus faecium 08-2 after 18 to 24 hrs by NCCLS M100-S11 two fold serial dilution method; format: functional
# Enterococcus faecium [11] = test: Antibacterial activity against Enterococcus faecium 08-7 after 18 to 24 hrs by NCCLS M100-S11 two fold serial dilution method; format: functional
# Enterococcus faecalis [12] = test: Antibacterial activity against Enterococcus faecalis 08-10 after 18 to 24 hrs by NCCLS M100-S11 two fold serial dilution method; format: functional
# Enterococcus faecalis [13] = test: Antibacterial activity against Enterococcus faecalis 08-12 after 18 to 24 hrs by NCCLS M100-S11 two fold serial dilution method; format: functional
# Escherichia coli [14] = test: Antibacterial activity against Escherichia coli ATCC 25922 after 18 to 24 hrs by NCCLS M100-S11 two fold serial dilution method; format: functional; settings: ATCC25922
# Escherichia coli [15] = test: Antibacterial activity against Escherichia coli 08-21 after 18 to 24 hrs by NCCLS M100-S11 two fold serial dilution method; format: functional
# Escherichia coli [16] = test: Antibacterial activity against Escherichia coli 08-22 after 18 to 24 hrs by NCCLS M100-S11 two fold serial dilution method; format: functional
# Klebsiella pneumoniae [17] = test: Antibacterial activity against Klebsiella pneumoniae 09-22 after 18 to 24 hrs by NCCLS M100-S11 two fold serial dilution method; format: functional
# Pseudomonas aeruginosa [18] = test: Antibacterial activity against Pseudomonas aeruginosa ATCC 27853 after 18 to 24 hrs by NCCLS M100-S11 two fold serial dilution method; format: functional
# Pseudomonas aeruginosa [19] = test: Antibacterial activity against Pseudomonas aeruginosa 09-32 after 18 to 24 hrs by NCCLS M100-S11 two fold serial dilution method; format: functional
# Pseudomonas aeruginosa [20] = test: Antibacterial activity against Pseudomonas aeruginosa 09-33 after 18 to 24 hrs by NCCLS M100-S11 two fold serial dilution method; format: functional
# Pseudomonas aeruginosa [21] = test: Antibacterial activity against Pseudomonas aeruginosa 09-34 after 18 to 24 hrs by NCCLS M100-S11 two fold serial dilution method; format: functional
# Klebsiella pneumoniae [22] = test: Antibacterial activity against Klebsiella pneumoniae 09-23 after 18 to 24 hrs by NCCLS M100-S11 two fold serial dilution method; format: functional
# Pseudomonas aeruginosa [23] = test: Ratio of levofloxacin MIC to compound MIC for Pseudomonas aeruginosa ATCC 27853; format: functional
# Pseudomonas aeruginosa [24] = test: Ratio of levofloxacin MIC to compound MIC for Pseudomonas aeruginosa 09-32; format: functional
# Pseudomonas aeruginosa [25] = test: Ratio of levofloxacin MIC to compound MIC for Pseudomonas aeruginosa 09-33; format: functional
# Pseudomonas aeruginosa [26] = test: Ratio of levofloxacin MIC to compound MIC for Pseudomonas aeruginosa 09-34; format: functional
SMILES,CC50 at 72 h [1],MIC (Staphylococcus aureus [2]),MIC (Staphylococcus aureus [3]),MIC (Staphylococcus aureus [4]),MIC [5],MIC [6],MIC [7],MIC (Streptococcus pneumoniae [8]),MIC (Streptococcus pneumoniae [9]),MIC (Enterococcus faecium [10]),MIC (Enterococcus faecium [11]),MIC (Enterococcus faecalis [12]),MIC (Enterococcus faecalis [13]),MIC (Escherichia coli [14]),MIC (Escherichia coli [15]),MIC (Escherichia coli [16]),MIC (Klebsiella pneumoniae [17]),MIC (Pseudomonas aeruginosa [18]),MIC (Pseudomonas aeruginosa [19]),MIC (Pseudomonas aeruginosa [20]),also measured
COC(=O)CN1CCN(c2c(F)cc3c(=O)c(C(=O)O)cn(C4CC4)c3c2OC)CC1C (centres undefined),500 µg/mL,8 µg/mL,128 µg/mL,32 µg/mL,32 µg/mL,32 µg/mL,32 µg/mL,> 128 µg/mL,> 128 µg/mL,> 128 µg/mL,> 128 µg/mL,> 128 µg/mL,> 128 µg/mL,128 µg/mL,> 128 µg/mL,> 128 µg/mL,128 µg/mL,128 µg/mL,128 µg/mL,128 µg/mL,MIC (Pseudomonas aeruginosa [21]): > 128 µg/mL; MIC (Klebsiella pneumoniae [22]): > 128 µg/mL
CO/N=C(\C)CCN1CCN(c2c(F)cc3c(=O)c(C(=O)O)cn(C4CC4)c3c2OC)CC1C (centres undefined),157 µg/mL,0.5 µg/mL,> 128 µg/mL,2 µg/mL,2 µg/mL,0.5 µg/mL,1 µg/mL,> 128 µg/mL,> 128 µg/mL,> 128 µg/mL,> 128 µg/mL,> 128 µg/mL,> 128 µg/mL,128 µg/mL,> 128 µg/mL,> 128 µg/mL,> 128 µg/mL,128 µg/mL,128 µg/mL,> 128 µg/mL,MIC (Pseudomonas aeruginosa [21]): > 128 µg/mL; MIC (Klebsiella pneumoniae [22]): > 128 µg/mL
COc1c(N2CCN(CC(C)=O)C(C)C2)c(F)cc2c(=O)c(C(=O)O)cn(C3CC3)c12 (centres undefined),500 µg/mL,0.25 µg/mL,16 µg/mL,1 µg/mL,2 µg/mL,0.25 µg/mL,0.25 µg/mL,32 µg/mL,2 µg/mL,32 µg/mL,32 µg/mL,32 µg/mL,128 µg/mL,8 µg/mL,128 µg/mL,32 µg/mL,16 µg/mL,8 µg/mL,2 µg/mL,128 µg/mL,MIC (Pseudomonas aeruginosa [21]): 16 µg/mL; MIC (Klebsiella pneumoniae [22]): 2 µg/mL
CCOC(=O)CN1CCN(c2c(F)cc3c(=O)c(C(=O)O)cn(C4CC4)c3c2OC)CC1C (centres undefined),1000 µg/mL,4 µg/mL,> 128 µg/mL,4 µg/mL,4 µg/mL,4 µg/mL,4 µg/mL,> 128 µg/mL,4 µg/mL,> 128 µg/mL,> 128 µg/mL,> 128 µg/mL,> 128 µg/mL,128 µg/mL,> 128 µg/mL,> 128 µg/mL,> 128 µg/mL,128 µg/mL,> 128 µg/mL,> 128 µg/mL,MIC (Pseudomonas aeruginosa [21]): > 128 µg/mL; MIC (Klebsiella pneumoniae [22]): > 128 µg/mL
COc1c(N2CCN(CC/C(C)=N/Nc3ccccc3)C(C)C2)c(F)cc2c(=O)c(C(=O)O)cn(C3CC3)c12 (centres undefined),62.5 µg/mL,0.06 µg/mL,0.25 µg/mL,0.125 µg/mL,0.06 µg/mL,0.06 µg/mL,0.25 µg/mL,0.5 µg/mL,0.25 µg/mL,0.5 µg/mL,0.5 µg/mL,0.5 µg/mL,1 µg/mL,0.25 µg/mL,1 µg/mL,1 µg/mL,0.5 µg/mL,0.5 µg/mL,0.5 µg/mL,0.5 µg/mL,Ratio (Pseudomonas aeruginosa [23]): 2; MIC (Pseudomonas aeruginosa [21]): 0.25 µg/mL; Ratio (Pseudomonas aeruginosa [24]): 2; Ratio (Pseudomonas aeruginosa [25]): 2; Ratio (Pseudomonas aeruginosa [26]): 2; MIC (Klebsiella pneumoniae [22]): 1 µg/mL
